Laboratory results from ChEMBL document CHEMBL1133010, “Structure-function studies of polymyxin B nonapeptide: implications to sensitization of gram-negative bacteria” (J Med Chem, 2000).

Tests used:
Assay type in all cases: functional
[1] = system: Escherichia coli; experiment: Maximal displacement of dansyl-PMBN from Escherichia coli LPS
Summary of the method: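 Fluorescence displacement assay. E. coli LPS (3 µg/mL, ~2 × 10^-7 M) in 5 mM HEPES pH 7.2 was pre-equilibrated with dansyl-PMBN (0.55 µM). Peptide was added stepwise at 5-min intervals from 1 × 10^-5 to 1 × 10^-3 M stocks. Fluorescence read at excitation 340 nm and emission 485 nm after each addition. Percent inhibition was plotted against concentration to give maximal and 50% displacement. 2-3 repeats.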

[2] = system: Escherichia coli; experiment: Relative sensitizing activity against Escherichia coli was determined as a percent of pPMBN (50 ug/mL) as a control
Summary of the method: (§1)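 Clinical isolates at 1 × 10^5 CFU per well, in ISB with a 2-fold serial dilution (1000-0.5 µg/mL) of novobiocin. Peptide added at 50 µg/mL final. Incubated 20 h at 37 °C and read by visible growth. Sensitizing activity is the fold drop in novobiocin MIC with versus without peptide, expressed as percent of that given by 50 µg/mL pPMBN.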

[3] = system: Klebsiella pneumoniae; experiment: Relative sensitizing activity against Klebsiella pneumoniae was determined as a percent of pPMBN (50 ug/mL) as a control; summary of the method: as §1

| Molecule | Imax [1] [%] | Activity [2] [%] | Activity [3] [%] |
| --- | --- | --- | --- |
| POLYMYXIN B | 100 |  |  |
| CC(C)C[C@H]1NC(=O)[C@@H](Cc2ccccc2)NC(=O)[C@@H](CCN)NC(=O)[C@H](NC(=O)[C@H](CCN)NC(=O)[C@@H](N)[C@@H](C)O)CCCCNC(=O)[C@H]([C@@H](C)O)NC(=O)[C@@H](CCN)NC(=O)[C@H](CCN)NC1=O | 60 |  |  |
| CC(C)C[C@H]1NC(=O)[C@@H](Cc2ccccc2)NC(=O)[C@@H](CCN)NC(=O)[C@H](NC(=O)[C@H](CCN)NC(=O)[C@@H](N)[C@@H](C)O)CCNC(=O)[C@H]([C@@H](C)O)NC(=O)[C@@H](CCN)NC(=O)[C@H](CCN)NC1=O (stereo in doubt; form 1) | 80 |  |  |
| CC(C)C[C@H]1NC(=O)[C@H](Cc2ccccc2)NC(=O)[C@@H](CCN=C(N)N)NC(=O)[C@H](NC(=O)[C@H](CCN=C(N)N)NC(=O)[C@@H](N)[C@@H](C)O)CCNC(=O)[C@H]([C@@H](C)O)NC(=O)[C@@H](CCN=C(N)N)NC(=O)[C@H](CCN=C(N)N)NC1=O | 80 |  |  |
| CC(C)C[C@@H]1NC(=O)[C@@H](Cc2ccccc2)NC(=O)[C@H](CCN)NC(=O)[C@H](CCN)NC(=O)[C@@H](NC(=O)[C@@H](N)[C@@H](C)O)CCNC(=O)[C@H]([C@@H](C)O)NC(=O)[C@H](CCN)NC(=O)[C@H](CCN)NC1=O |  | 7 | 5 |
| CC(C)C[C@H]1NC(=O)[C@@H](Cc2ccccc2)NC(=O)[C@@H](CCCCN)NC(=O)[C@H](NC(=O)[C@H](CCCCN)NC(=O)[C@@H](N)[C@@H](C)O)CCCCNC(=O)[C@H]([C@@H](C)O)NC(=O)[C@@H](CCCCN)NC(=O)[C@H](CCCCN)NC1=O | 60 |  |  |
| CC(C)C[C@@H]1NC(=O)[C@@H](Cc2ccccc2)NC(=O)[C@H](CN)NC(=O)[C@@H](NC(=O)[C@H](CN)NC(=O)[C@@H](N)[C@@H](C)O)CNC(=O)[C@H]([C@@H](C)O)NC(=O)[C@H](CN)NC(=O)[C@H](CN)NC1=O |  | 11 | 5 |
| CC(C)C[C@H]1NC(=O)[C@@H](Cc2ccccc2)NC(=O)[C@@H](CCCN)NC(=O)[C@H](NC(=O)[C@H](CCCN)NC(=O)[C@@H](N)[C@@H](C)O)CCCNC(=O)[C@H]([C@@H](C)O)NC(=O)[C@@H](CCCN)NC(=O)[C@H](CCCN)NC1=O | 62 |  |  |
| CC(C)C[C@H]1NC(=O)[C@@H](Cc2ccccc2)NC(=O)[C@@H](CCCCN)NC(=O)[C@H](NC(=O)[C@H](CCCCN)NC(=O)[C@@H](N)[C@@H](C)O)CCNC(=O)[C@H]([C@@H](C)O)NC(=O)[C@@H](CCCCN)NC(=O)[C@H](CCCCN)NC1=O | 45 |  |  |
| CC(C)C[C@@H]1NC(=O)[C@@H](Cc2ccccc2)NC(=O)[C@H](CCCCN)NC(=O)[C@@H](NC(=O)[C@H](CCCCN)NC(=O)[C@@H](N)[C@@H](C)O)CCCCNC(=O)[C@H]([C@@H](C)O)NC(=O)[C@H](CCCCN)NC(=O)[C@H](CCCCN)NC1=O |  | 4 | 3 |
| CC(C)C[C@@H]1NC(=O)[C@@H](Cc2ccccc2)NC(=O)[C@H](CCN)NC(=O)[C@@H](NC(=O)[C@H](CCN)NC(=O)[C@@H](N)[C@@H](C)O)CCNC(=O)[C@H]([C@@H](C)O)NC(=O)[C@H](CCCCN)NC(=O)[C@H](CCCCN)NC1=O |  | 40 | 26 |
| CC(C)C[C@H]1NC(=O)[C@@H](Cc2ccccc2)NC(=O)[C@@H](CCN)NC(=O)[C@H](NC(=O)[C@H](CCN)NC(=O)[C@@H](N)[C@@H](C)O)CCNC(=O)[C@H]([C@@H](C)O)NC(=O)[C@@H](CCN)NC(=O)[C@H](CCN)NC1=O (stereo in doubt; form 2) | 80 |  |  |
| CC(C)C[C@H]1NC(=O)[C@H](Cc2ccccc2)NC(=O)[C@@H](CCN)NC(=O)[C@H](NC(=O)[C@H](CCN)NC(=O)[C@@H](N)[C@@H](C)O)CCNC(=O)[C@H]([C@@H](C)O)NC(=O)[C@@H](CCN)NC(=O)[C@H](CCN)NC1=O | 64 |  |  |
| CC(C)C[C@H]1NC(=O)[C@@H](Cc2ccccc2)NC(=O)[C@@H](NC(=O)[C@H](CCN)NC(=O)[C@H](CCN)NC(=O)[C@@H](N)[C@@H](C)O)CCNC(=O)[C@H]([C@@H](C)O)NC(=O)[C@@H](CCN)NC(=O)[C@H](CCN)NC1=O | 45 |  |  |
| CC(C)C[C@@H]1NC(=O)[C@@H](Cc2ccccc2)NC(=O)[C@H](CCCN)NC(=O)[C@@H](NC(=O)[C@H](CCCN)NC(=O)[C@@H](N)[C@@H](C)O)CCCNC(=O)[C@H]([C@@H](C)O)NC(=O)[C@H](CCCN)NC(=O)[C@H](CCCN)NC1=O |  | 2 | 6 |
| CC(C)C[C@@H]1NC(=O)[C@@H](Cc2ccccc2)NC(=O)[C@@H](NC(=O)[C@H](CCN)NC(=O)[C@H](CCN)NC(=O)[C@@H](N)[C@@H](C)O)CCNC(=O)[C@H]([C@@H](C)O)NC(=O)[C@H](CCN)NC(=O)[C@H](CCN)NC1=O |  | 4 | 5 |
| CC(C)C[C@@H]1NC(=O)[C@@H](Cc2ccccc2)NC(=O)[C@H](CCN)NC(=O)[C@@H](NC(=O)[C@H](CCN)NC(=O)[C@@H](N)[C@@H](C)O)CCNC(=O)[C@H]([C@@H](C)O)NC(=O)[C@H](CCN)NC(=O)[C@H](CCN)NC1=O (stereo in doubt; form 2) |  | 96 | 93 |
| CC(C)C[C@@H]1NC(=O)[C@H](Cc2ccccc2)NC(=O)[C@H](CCN)NC(=O)[C@@H](NC(=O)[C@H](CCN)NC(=O)[C@@H](N)[C@@H](C)O)CCNC(=O)[C@H]([C@@H](C)O)NC(=O)[C@H](CCN)NC(=O)[C@H](CCN)NC1=O |  | 5 | 9 |
| CC(C)C[C@H]1NC(=O)[C@@H](Cc2ccccc2)NC(=O)[C@@H](CCN)NC(=O)[C@H](NC(=O)[C@H](CCN)NC(=O)[C@@H](N)[C@@H](C)O)CCNC(=O)[C@H]([C@@H](C)O)NC(=O)[C@@H](CCCCN)NC(=O)[C@H](CCCCN)NC1=O | 62 |  |  |
| CC(C)C[C@@H]1NC(=O)[C@@H](Cc2ccccc2)NC(=O)[C@H](CCN=C(N)N)NC(=O)[C@@H](NC(=O)[C@H](CCN=C(N)N)NC(=O)[C@@H](N)[C@@H](C)O)CCNC(=O)[C@H]([C@@H](C)O)NC(=O)[C@H](CCN=C(N)N)NC(=O)[C@H](CCN=C(N)N)NC1=O |  | 25 | 25 |
| CC(C)C[C@@H]1NC(=O)[C@@H](Cc2ccccc2)NC(=O)[C@H](CCN)NC(=O)[C@@H](NC(=O)[C@H](CCN)NC(=O)[C@@H](N)[C@@H](C)O)CCCCNC(=O)[C@H]([C@@H](C)O)NC(=O)[C@H](CCN)NC(=O)[C@H](CCN)NC1=O |  | 17 | 18 |
| CC(C)C[C@H]1NC(=O)[C@@H](Cc2ccccc2)NC(=O)[C@@H](CN)NC(=O)[C@H](NC(=O)[C@H](CN)NC(=O)[C@@H](N)[C@@H](C)O)CNC(=O)[C@H]([C@@H](C)O)NC(=O)[C@@H](CN)NC(=O)[C@H](CN)NC1=O | 64 |  |  |
| CC(C)C[C@H]1NC(=O)[C@@H](Cc2ccccc2)NC(=O)[C@@H](CCCCN)NC(=O)[C@H](NC(=O)[C@H](CCCCN)NC(=O)[C@@H](N)[C@@H](C)O)CCNC(=O)[C@H]([C@@H](C)O)NC(=O)[C@@H](CCN)NC(=O)[C@H](CCN)NC1=O | 64 |  |  |
| CC(C)C[C@@H]1NC(=O)[C@@H](Cc2ccccc2)NC(=O)[C@H](CCCCN)NC(=O)[C@@H](NC(=O)[C@H](CCCCN)NC(=O)[C@@H](N)[C@@H](C)O)CCNC(=O)[C@H]([C@@H](C)O)NC(=O)[C@H](CCN)NC(=O)[C@H](CCN)NC1=O |  | 9 | 13 |
| CC(C)C[C@H]1NC(=O)[C@@H](Cc2ccccc2)NC(=O)[C@@H](CCN)NC(=O)[C@H](CCN)NC(=O)[C@@H](NC(=O)[C@@H](N)[C@@H](C)O)CCNC(=O)[C@H]([C@@H](C)O)NC(=O)[C@@H](CCN)NC(=O)[C@H](CCN)NC1=O | 60 |  |  |
